What was measured:
[1] = folding enthalpy; higher = less favourable; fluorescence melt of hairpins on a sequencing array, two-state fit; settings: sodium 0.088 M
How it was run: (§1)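 Hairpins were imaged by Cy3 fluorescence on a sequenced MiSeq flow cell with annealed Cy3 and quencher oligos, in 50 mM Na-HEPES pH 8.0, 25 mM NaCl, in 2.5 °C steps up to 60 °C. Bootstrapped two-state fits of normalised signals gave melting temperature and folding enthalpy. Four replicates were combined by inverse variance, and fitted temperatures were raised by 9.35 °C to match UV melts.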

[2] = melting temperature; fluorescence melt of hairpins on a sequencing array, two-state fit, raised by 9.35 °C to match UV melts; settings: sodium 0.088 M
How it was run: as §1

Sequence | folding enthalpy [1] [kcal/mol] | Tm [2] [°C]
GCTGCGCGAAAGCCCTGC ((.(.((....)).).)) | -17.3 | 38.5
GCTGCGCGAAAGCTCGGC ((.(.((....)).).)) | -22.4 | 48.3
GCTGCGCGAAAGCTTAGC (((..((....))..))) | -20.5 | 39.6
GCTGCGGGAAACTGCGGC ((.((.(....).)).)) | -47.5 | 51.8
GCTGCTCGAAAGAGGAGC (((.(((....))).))) | -38.9 | 59.6
GCTGCTCGAAAGAGTAGC (((.(((....))).))) | -38.9 | 62.1
GCTGCTGGAAACAGCAAC (.(((((....))))).) | -12.1 | 44.3
GCTGGACCGAAAGGTAGC (((..(((....)))))) | -18.5 | 39.5
GCTGGACGAAAGTCAAGC (((.(((....))).))) | -38.3 | 58.7
GCTGGAGGAAACTCCAAC (.(((((....))))).) | -15.6 | 38
GCTGGCGAAAGCCTCAGC ((((((....)))..))) | -14.7 | 46.6
GCTGGCGGAAACACCAGC (((((.(....).))))) | -40.8 | 53.5
GCTGGCGGAAACGCCAAC (.(((((....))))).) | -11.2 | 43.7
GCTGGCGGAAACGCTGGC ((..(((....)))..)) | -32.7 | 53.7
GCTGGCTCGAAAGAGAGC (((..(((....)))))) | -11.1 | 36.9
GCTGGGCGAAAGCACGGC ((.(.((....)).).)) | -21.2 | 69.1
GCTGGGCGAAAGCATAGC (((..((....))..))) | -22.9 | 54.2
GCTGGGCGAAAGCCATGC ((..(((....)))..)) | -19.2 | 55.1
GCTGGGCGAAAGCCGAGC (((.(((....))).))) | -38.5 | 58.6
GCTGGGCGAAAGCCGTGC ((..(((....)))..)) | -18.2 | 47.6
GCTGGGCGAAAGCGCGGC ((.(.((....)).).)) | -33.2 | 64.1
GCTGGGCGAAAGCTAAGC (((..((....))..))) | -22.1 | 53.9
GCTGGGGGAAACCCTGGC ((..(((....)))..)) | -23.4 | 49.1

Sequence | folding enthalpy [1] [kcal/mol] | Tm [2] [°C]
GCTGGTGAAAACCAGC ((((((....)))))) | -22.6 | 69.1
GCTGGTGCGAAAGCAAGC (((..(((....)))))) | -14.5 | 43
GCTGGTGGAAACACTGGC ((..(((....)))..)) | -30.1 | 45.9
GCTGTAGGAAACTACAAC (.(((((....))))).) | -19.2 | 30.9
GCTGTCACGAAAGTGAGC (((..(((....)))))) | -12.2 | 38.3
GCTGTCCGAAAGGAAGC (((.(((....)))))) | -23.9 | 49.1
GCTGTCGAAAGACGAGC ((((((....))).))) | -25.6 | 54.1
GCTGTCGAAAGACTAAGC ((((((....)))..))) | -20 | 46.2
GCTGTGCGAAAGCAAGC (((.(((....)))))) | -21.5 | 51.8
GCTGTGCGAAAGCATTGC ((..(((....)))..)) | -20.7 | 53.5
GCTGTGCGAAAGCCCGGC ((.(.((....)).).)) | -20 | 46.8
GCTGTGCGAAAGCCGAGC (((..((....))..))) | -19 | 41.8
GCTGTGCGAAAGCGCCGC ((.(.((....)).).)) | -18.6 | 49.6
GCTGTGCGAAAGCGCTGC ((.(.((....)).).)) | -25.6 | 60.1
GCTGTGCGAAAGCTCGGC ((.(.((....)).).)) | -24.6 | 56
GCTGTTCGAAAGAAAAGC (((.(((....))).))) | -28.6 | 46.5
GCTGTTGGAAACAACGGC ((.((((....)))).)) | -39.8 | 54.3
GCTTAAGGAAACTCAAGC ((((.((....)).)))) | -17.8 | 28.3
GCTTAAGGAAACTTAGGC ((.((((....)))).)) | -23 | 36.3
GCTTACGAAAGTACTAGC ((((((....)))..))) | -13.6 | 31.8
GCTTACGAAAGTAGAGC ((((((....))).))) | -24.4 | 43.3
GCTTACGAAAGTATCAGC ((((((....)))..))) | -14.2 | 33.1
GCTTAGCGAAAGCAAGGC ((.(.((....)).).)) | -13.5 | 38.1

Sequence | folding enthalpy [1] [kcal/mol] | Tm [2] [°C]
GCTTAGCGAAAGCGAGGC ((.(.((....)).).)) | -15.4 | 51.8
GCTTAGCGAAAGCTTCGC ((..(((....)))..)) | -15 | 42.9
GCTTAGCGAAAGCTTGGC ((..(((....)))..)) | -18.3 | 47
GCTTAGGGAAACCTGAGC (((.(((....))).))) | -32.8 | 46.7
GCTTATCGAAAGATCAGC (((.(((....))).))) | -25.3 | 44
GCTTATGAAAATAAGC ((((((....)))))) | -31.8 | 51.6
GCTTATGGAAACACAAGC ((((.((....)).)))) | -26.2 | 33.2
GCTTCACGAAAGTGAGC (((.(((....)))))) | -17.8 | 51
GCTTCATCGAAAGATAGC (((..(((....)))))) | -13 | 28.3
GCTTCCCGAAAGGGCAGC (((.(((....))).))) | -32.5 | 53.3
GCTTCCGAAAGGAAGAGC ((((((....)))..))) | -13 | 55
GCTTCCGAAAGGACCAGC ((((((....)))..))) | -14.2 | 31.2
GCTTCCGAAAGGAGAGC ((((((....))).))) | -22.3 | 49.2
GCTTCCGAAAGGAGTAGC ((((((....)))..))) | -24.3 | 43.6
GCTTCCGAAAGGATAAGC ((((((....)))..))) | -22.8 | 44.2
GCTTCCGAAAGGATGAGC ((((((....)))..))) | -18.7 | 41.2
GCTTCCGGAAACGGAAAC (.(((((....))))).) | -14.7 | 40.5
GCTTCGCGAAAGCAATGC ((.(.((....)).).)) | -16.4 | 33.2
GCTTCGCGAAAGCCAGGC ((.(.((....)).).)) | -9.39 | 30.3
GCTTCGCGAAAGCGACGC ((.((((....)))).)) | -22.5 | 60.9
GCTTCGCGAAAGCGCAGC (((.(((....))).))) | -30.7 | 54.1
GCTTCGCGAAAGCTACGC ((.(.((....)).).)) | -12.6 | 42.9
GCTTCTGGAAACAGAAGC (((((((....))))))) | -49 | 64.9

Sequence | folding enthalpy [1] [kcal/mol] | Tm [2] [°C]
GCTTGACGAAAGTCAGC (((.(((....)))))) | -23.5 | 55.6
GCTTGACGAAAGTCGAGC (((.(((....))).))) | -39 | 63.1
GCTTGAGGAAACTCAAAC (.(((((....))))).) | -13.8 | 30.6
GCTTGCGAAAGCACCAGC ((((((....)))..))) | -8.92 | 34.8
GCTTGCGAAAGCAGAAGC ((((((....)))..))) | -21.7 | 47.2
GCTTGCGAAAGCAGAGC ((((((....))).))) | -18.6 | 52.7
GCTTGCGAAAGCATTAGC ((((((....)))..))) | -15.2 | 42
GCTTGCGCGAAAGCGAGC (((..(((....)))))) | -13.3 | 56.2
GCTTGCGGAAACGCAAAC (.(((((....))))).) | -12.4 | 44.6
GCTTGCGGAAACGTAGGC ((.(.((....)).).)) | -11.7 | 38.6
GCTTGGAAACAAGC (((((....))))) | -31 | 53.7
GCTTGGCGAAAGCCCCGC ((..(((....)))..)) | -12 | 35.8
GCTTGGCGAAAGCCTTGC ((..(((....)))..)) | -18.1 | 43.5
GCTTGGCGAAAGCTACGC ((.(.((....)).).)) | -14.8 | 43.3
GCTTGGCGAAAGCTATGC ((.(.((....)).).)) | -15.6 | 47.9
GCTTGGGGAAACCCGAGC (((.(((....))).))) | -41.7 | 56.7
GCTTGGGGAAACCTGAGC (((..((....))..))) | -30.3 | 40
GCTTGTGGAAACATGAGC (((..((....))..))) | -29.4 | 37.7
GCTTTACGAAAGTAAGC (((.(((....)))))) | -22.7 | 46.2
GCTTTAGCGAAAGCTAGC (((..(((....)))))) | -8.44 | 42.3
GCTTTAGGAAACTAAAGC (((((((....))))))) | -39.1 | 54.4
GCTTTAGGAAACTAAGGC ((.((((....)))).)) | -27.7 | 37

Reference: the array DNA melting data of Ke et al. (doi:10.1101/2024.01.08.574731)
